Measurements as given in PubChem BioAssay.
The source made the active and inactive calls.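 The calls were made as follows: active = active in primary screen and both duplicates, each dropping signal beyond three positive-control SD with fluorescence still positive; inactive = the rest.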

Molecular target: Short transient receptor potential channel 6 (Mus musculus) (UniProt Q61143)
Experiment: TRPC6 blockade by TRPC4 inhibitor hits – cell-based, HEK293, membrane potential dye, duplicate, selectivity assay for TRPC4 inhibitor project, confirmation (AID 434948)
Conditions: HEK293 TRPC6, membrane potential dye fluorescence, at 10 µM, stimulated with maximal-effect acetylcholine
Method in brief: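 Times: 45 min RT dye load, 110 s compound, 110 s agonist read | Assay system: HEK293 cells expressing mouse TRPC6 channel | Detection: Kinetic membrane potential dye fluorescence | Replicates: Duplicate testing | Read-out: Control-normalized integrated fluorescence ratio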

Short transient receptor potential channel 6 (Mus musculus), sequence (Q61143 whole entry, looked up): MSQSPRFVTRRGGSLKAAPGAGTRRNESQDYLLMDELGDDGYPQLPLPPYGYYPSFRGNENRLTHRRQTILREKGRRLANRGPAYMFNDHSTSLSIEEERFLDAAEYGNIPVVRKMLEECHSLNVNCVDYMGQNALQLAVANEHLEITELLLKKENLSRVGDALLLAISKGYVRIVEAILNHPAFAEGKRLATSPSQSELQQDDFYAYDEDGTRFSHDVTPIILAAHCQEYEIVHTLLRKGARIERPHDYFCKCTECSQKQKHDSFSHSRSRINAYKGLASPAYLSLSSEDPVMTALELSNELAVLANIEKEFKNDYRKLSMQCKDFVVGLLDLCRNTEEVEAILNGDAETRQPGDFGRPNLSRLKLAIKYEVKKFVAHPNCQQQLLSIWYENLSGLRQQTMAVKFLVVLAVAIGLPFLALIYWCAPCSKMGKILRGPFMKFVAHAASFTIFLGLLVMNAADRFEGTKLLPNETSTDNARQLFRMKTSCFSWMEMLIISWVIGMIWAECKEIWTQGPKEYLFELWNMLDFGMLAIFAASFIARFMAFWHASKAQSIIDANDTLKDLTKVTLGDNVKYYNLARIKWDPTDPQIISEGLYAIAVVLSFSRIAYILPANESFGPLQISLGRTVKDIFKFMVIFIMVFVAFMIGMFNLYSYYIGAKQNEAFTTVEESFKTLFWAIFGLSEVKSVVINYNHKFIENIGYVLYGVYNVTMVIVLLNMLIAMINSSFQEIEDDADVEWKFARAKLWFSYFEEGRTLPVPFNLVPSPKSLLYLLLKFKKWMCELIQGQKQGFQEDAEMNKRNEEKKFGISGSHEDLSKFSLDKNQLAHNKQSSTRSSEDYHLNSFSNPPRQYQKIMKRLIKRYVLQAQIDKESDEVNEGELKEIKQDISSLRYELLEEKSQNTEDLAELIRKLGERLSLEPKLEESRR

outcome, inactive:
CCCCN(CC)CCNC(=O)Cn1cc2c(n1)-c1c(oc(C(=O)N3CCCC3)c1C)CC2, Cc1ccc(NC(=S)NC2CC3CCC(C2)N3Cc2ccco2)c(C)c1 (centres undefined), COc1ccc(N2CCN(Cc3nc4ccccc4n3C)CC2)cc1, CCC(=O)NC(C)C(c1cccs1)N1CCN(c2ccccc2)CC1 (centres undefined), CC(=O)n1cc([C@H]2C=C(C(=O)NCc3ccccc3)O[C@@H](OCc3ccc(CO)cc3)C2)c2ccccc21, CCN1CCCC1CNC(=O)c1cc2c(OC)cccc2[nH]1 (centres undefined), COc1ccc(F)cc1CN1CCN(C(=O)CCC(=O)Nc2nnc(C(C)C)s2)CC1, CN(CCOc1ccc(Br)cc1)CC(O)c1ccccc1 (centres undefined), CCN1CCN(c2c(Cl)cccc2NC(=O)c2ccc([N+](=O)[O-])cc2)CC1, CCn1c(=O)c(C(=O)NNC(=O)c2ccccc2F)c(O)c2ccccc21, CN1C(CC(=O)Nc2ccc(Br)cc2)c2ccccc2CC1(C)C (centres undefined), COc1ccc(C(CNCC(O)COc2c(C)ccc(C)c2C)N(C)C)cc1 (centres undefined), COc1ccc(C(CNC(=O)C(Cc2ccccc2)NC(N)=O)N(C)C)cc1 (centres undefined), CCCN(CCC)CCNC(=O)CCC(=O)Nc1ccc2nc(N3CCOCC3)cc(C)c2c1, Fc1ccc(NC(=S)NCCc2ccccn2)cc1, Cc1noc(C)c1CCC(=O)NC1CCCN(Cc2ccc(CC(C)C)cc2)C1 (centres undefined), COc1ccc(C(CCNCc2ccc(N(C)C)cc2)c2ccccc2)cc1 (centres undefined), COc1ccc(-c2nn(-c3ccccc3C)cc2CNCc2cccnc2)cc1F, CN(C)C(CNC(=O)c1cccc(S(=O)(=O)N(C)C)c1)c1ccccc1 (centres undefined), Nc1c(C(=O)c2ccccc2)sc2nsc(SCCN3CCCC3)c12, CC1CC(C)CN(CCCNC(=O)c2ccc3c(c2)N(Cc2ccccc2)C(=O)c2ccccc2S3=O)C1 (centres undefined), CN(C)c1ccc(C(CNC(=O)Cc2cccc3ccccc23)N(C)C)cc1 (centres undefined), Cc1csc2c(N3CCN(C(=S)Nc4ccc(C(F)(F)F)cc4)CC3)ncnc12, O=S(=O)(NCCc1csc(-c2ccccc2)n1)c1cccnc1, COc1ccc(-c2nc(CSCC(=O)NC3CCN(Cc4ccccc4)CC3)c(C)o2)cc1OC, NC(N)=NN=C1CCCCCCCCCCC1, CCn1c(CN2CCN(Cc3ccc(C)cc3)C(CCO)C2)nc2ccccc21 (centres undefined), COc1ccc(C(CNc2nc(-c3cccnc3)nc3ccccc23)N(C)C)cc1 (centres undefined), Cc1ccc(Cn2c(SCCN3CCCCC3)nc3c2c(=O)n(C)c(=O)n3C)cc1, COc1ccc(C(CNC(=O)CCOc2ccccc2)N(C)C)cc1 (centres undefined), CCOC(=O)C1(CCOc2ccccc2)CCN(Cc2cc(OC)ccc2OC)CC1, Cc1cccc(NC(=S)NCC(c2ccccc2)N(C)C)c1 (centres undefined), CC(C)n1cnc2c(N(C)c3ccccc3)nc(N(CCN(C)C)Cc3ccccc3)nc21, CC(CN1CCCC(C(N)=O)C1)c1ccccc1 (centres undefined), O=c1c(Cc2ccc(F)cc2)c(O)ccn1CCc1cnc[nH]1, Cc1c(Cl)cccc1NC(=S)NCC(c1cccnc1)N(C)C (centres undefined), COc1ccc(C(CNC(=O)c2ccc3c(c2)OCCO3)N(C)C)cc1 (centres undefined), O=C(NC1CCCN(Cc2ccc(Cl)cc2)C1)C1CCC1 (centres undefined), CN(C)c1ccc(-c2sc(Nc3ccccc3)n[n+]2-c2ccc(F)cc2)cc1
